Measurements as given in BindingDB's records for doi:10.1021/jm970730q (Tulane University School of Medicine, 1998).
Positions of bridges follow the written chain, without caps; N, C: chain ends. Non-standard residues stand in square brackets, D forms with d. Residues, ends and D or L forms follow the SMILES beside them. Dip = N[C@H](C(=O)O)C(c1ccccc1)c1ccccc1; 2Nal = N[C@@H](Cc1ccc2ccccc2c1)C(=O)O; 3Pal = N[C@@H](Cc1cccnc1)C(=O)O

How the values were obtained:
[1] = target: Somatostatin receptor type 1 (Homo sapiens, UniProt P30872); assay: Binding affinity towards cloned human somatostatin 1 (hsst) receptor
Outline: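 Membranes from CHO-K1 cells stably transfected with the human receptor subtype (calcium phosphate transfection, G418 selection), homogenised and washed in Tris-HCl. Separated by filtration on PEI-soaked GF/C filters; nonspecific binding with 1.0 µM SRIF.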

[2] = target: Somatostatin receptor type 4 (Homo sapiens, UniProt P31391); assay: Binding affinity towards cloned human somatostatin 4 (hsst) receptor
Sequence of Somatostatin receptor type 4 (P31391 whole entry): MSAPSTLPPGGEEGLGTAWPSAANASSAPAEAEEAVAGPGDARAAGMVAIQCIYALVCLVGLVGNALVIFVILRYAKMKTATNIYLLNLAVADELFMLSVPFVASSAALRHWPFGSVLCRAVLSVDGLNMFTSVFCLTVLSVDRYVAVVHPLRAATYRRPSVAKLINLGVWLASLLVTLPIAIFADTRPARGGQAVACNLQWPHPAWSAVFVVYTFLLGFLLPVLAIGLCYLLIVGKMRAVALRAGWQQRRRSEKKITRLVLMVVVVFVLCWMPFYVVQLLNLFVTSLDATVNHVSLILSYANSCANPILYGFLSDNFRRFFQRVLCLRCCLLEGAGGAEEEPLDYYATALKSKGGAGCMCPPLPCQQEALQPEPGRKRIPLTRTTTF

Sequence of Somatostatin receptor type 1 (P30872 whole entry): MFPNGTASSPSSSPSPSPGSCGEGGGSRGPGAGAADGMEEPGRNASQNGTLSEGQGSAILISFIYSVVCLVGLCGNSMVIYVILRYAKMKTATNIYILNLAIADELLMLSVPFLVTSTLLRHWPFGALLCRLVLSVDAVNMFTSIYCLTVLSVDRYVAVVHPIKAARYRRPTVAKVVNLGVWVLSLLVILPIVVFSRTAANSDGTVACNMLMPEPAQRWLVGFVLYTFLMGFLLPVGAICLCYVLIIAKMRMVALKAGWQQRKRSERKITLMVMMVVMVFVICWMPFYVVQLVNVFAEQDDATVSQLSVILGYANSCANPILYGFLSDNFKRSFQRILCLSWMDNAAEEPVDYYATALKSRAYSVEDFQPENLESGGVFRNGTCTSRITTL

SMILES: CC(C)[C@@H]1NC(=O)[C@H](CCCCN)NC(=O)[C@@H](Cc2c[nH]c3ccccc23)NC(=O)[C@H](Cc2c[nH]cn2)NC(=O)[C@H](NC(=O)[C@@H](N)C(c2ccccc2)c2ccccc2)CSSC[C@@H](C(=O)N[C@H](C(N)=O)C(c2ccccc2)c2ccccc2)NC1=O [H-Dip-cyclo[DCys-His-DTrp-Lys-Val-Cys]-Dip-NH2] (H-[Dip][dC]H[dW]KVC[Dip]-NH2; disulfide 2-7)
- IC50 [1]: 1 µM

SMILES: CC(C)[C@@H]1NC(=O)[C@H](CCCCN)NC(=O)[C@@H](Cc2c[nH]c3ccccc23)NC(=O)[C@H](Cc2c[nH]cn2)NC(=O)[C@H](NC(=O)[C@@H](N)C(c2ccccc2)c2ccccc2)CSSC[C@@H](C(=O)N[C@@H](Cc2ccc3ccccc3c2)C(N)=O)NC1=O [H-Dip-cyclo[DCys-His-DTrp-Lys-Val-Cys]-Nal-NH2] (H-[Dip][dC]H[dW]KVC[2Nal]-NH2; disulfide 2-7)
- IC50 [2]: 1 µM

SMILES: CC(C)[C@@H]1NC(=O)[C@H](CCCCN)NC(=O)[C@@H](Cc2c[nH]c3ccccc23)NC(=O)[C@H](Cc2cccnc2)NC(=O)[C@H](NC(=O)[C@@H](N)C(c2ccccc2)c2ccccc2)CSSC[C@@H](C(=O)N[C@H](C(N)=O)C(c2ccccc2)c2ccccc2)NC1=O [H-Dip-cyclo[DCys-Pal-DTrp-Lys-Val-Cys]-Dip-NH2] (H-[Dip][dC][3Pal][dW]KVC[Dip]-NH2; disulfide 2-7)
- IC50 [1]: 1 µM
- IC50 [2]: 1 µM
